Screening data deposited in PubChem by Broad Institute.
CFTR F508del cor = F508del CFTR correction, initial screen, CFBE line, single point; activity (quench increase), % at 7.58 µM; hit rate 0.36% among 350,000; CFBE cells, YFP halide quenching; stimulated with forskolin plus potentiator P3; % fluorescence drop versus neutral controls;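 active = mean added fluorescence quench of at least 8% versus neutral control, with both replicates also reaching 8%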;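 also: cells transiently co-express mutant CFTR-F508del with the halide-sensitive YFP; corrector assay measuring rescue of mutant channel to the surface after 24 h compound exposure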
S100A4 inh HTS = inhibitors of S100A4-myosin IIA peptide binding, primary screen, biochemical, fluorescence polarization, TAMRA-MyoIIA peptide; Protein S100-A4 (Homo sapiens), P26447; hit rate 0.14% among 360,000; inhibition, % at 10.7 µM;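 active = mean inhibition of at least 70% across replicates, with every replicate also reaching that level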
Target sequence (P26447 whole entry, looked up): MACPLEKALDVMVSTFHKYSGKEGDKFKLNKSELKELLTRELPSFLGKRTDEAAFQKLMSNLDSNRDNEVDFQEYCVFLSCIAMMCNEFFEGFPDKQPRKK
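System – human S100A4 monomer protein, biochemical binding assay · Buffer or medium – Calcium-containing HEPES buffer, pH 7.2 · Timing – 5 min between mix addition and reading · Also added – TAMRA-labelled myosin IIA heavy-chain peptide probe, 5 nM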
SIRT5 block = SIRT5 desuccinylase inhibitors, primary screen, biochemical, fluorescence imaging, single point, set 5 | Purified SirT5, succinyl-peptide AMC, trypsin-coupled fluorescence | hit rate 1.1% among 330,000 | NAD-dependent protein deacylase sirtuin-5, mitochondrial (Homo sapiens), Q9NXA8 | inhibition, % at 15 µM | AID 652115, 2013; in the data active = inhibition above about 15%
Target sequence (Q9NXA8 whole entry, looked up): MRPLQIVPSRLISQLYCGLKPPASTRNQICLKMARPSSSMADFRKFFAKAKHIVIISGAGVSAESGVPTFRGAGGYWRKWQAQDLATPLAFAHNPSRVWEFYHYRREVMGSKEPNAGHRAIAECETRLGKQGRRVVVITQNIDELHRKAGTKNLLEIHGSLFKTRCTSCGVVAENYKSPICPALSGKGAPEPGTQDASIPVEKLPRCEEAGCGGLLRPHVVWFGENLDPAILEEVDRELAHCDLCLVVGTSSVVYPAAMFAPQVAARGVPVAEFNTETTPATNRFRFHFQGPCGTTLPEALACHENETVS
ERAP1 inh = human ERAP1 aminopeptidase inhibitors, primary screen, biochemical, single point, plate reader; Endoplasmic reticulum aminopeptidase 1 (Homo sapiens), Q9NZ08; recombinant ERAP1, Leu-AMC fluorescence, 60 min; inhibition, % at 10.7 µM; hit rate 0.15% among 340,000; AID 652197, 2013;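 active = mean replicate inhibition of at least 30%, or all replicates individually reaching that 30% level; inactive = mean below 30% and not every replicate reaching it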
rRNA inh HTS = reduced GFP signal of wild-type E. coli, primary screen, bacterial rRNA inhibitor project, GFP/RFP fluorescence, OD600, single point. E. coli WT GFP vs humanized-ribosome RFP mutants, 24 h; stronger effect = lower value; DMSO median 0, no signal -100. GFP signal change (wild-type ribosome), % (no concentration beside the values). hit rate 1.6% among 350,000. AID 720706, 2013;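 active = significant combined selectivity score with lowered wild-type GFP, culture density cut under 30%, mutant RFP and density less affected; inactive = any of these conditions unmet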
Hits are given with their value; . = inactive; / = no result given. An excerpt weighted towards active compounds, which were near 3.1% of everything screened.

SMILES	CFTR F508del cor	S100A4 inh HTS	SIRT5 block	ERAP1 inh	rRNA inh HTS
NC(=NCCc1c[nH]c2ccccc12)NS(=O)(=O)c1cc(F)ccc1F	/	.	.	43	.
C[C@H]1CN([C@@H](C)CO)C(=O)Cc2cc(NC(=O)Nc3cccc4ccccc34)ccc2O[C@@H]1CN(C)C(=O)Nc1ccc(F)cc1	.	.	.	.	.
Cc1cc(C)n(-c2nc(NCCN(C)C)c3c4c(sc3n2)COC(C)(C)C4)n1	.	.	.	.	-32
COCC(=O)N1C[C@@H](C)[C@H](OC)CN(C)C(=O)c2cc(NC(=O)c3cc(C)on3)ccc2OC[C@H]1C	.	.	.	.	.
CCCC(=O)Nc1ccc2c(c1)OC[C@H](C)NC[C@H](C)[C@H](OC)CN(C)C2=O	.	101	.	/	.
O=C(CN1CCOCC1)NC[C@@H]1N[C@@H](CO)[C@H]1c1ccc(-c2ccccc2)cc1	.	.	.	/	.
O=S(=O)(O)c1cccc2c(N=Nc3ccc(O)c4ncccc34)cccc12	/	.	34	.	.
CCCN1[C@@H]2c3ccc(-c4cccnc4)c(=O)n3C[C@H]1[C@H](CO)[C@H]2C(=O)NCCc1cn(C)cn1	/	.	.	55	.
Cc1ccc2nc(SC(C)C(=O)N3CC(C)OC(C)C3)[nH]c2c1 (stereo not given)	.	.	22	.	.
CC[C@]12c3[nH]c4ccccc4c3CCN1C(=O)C(CC(=O)NCCC1=CCCCC1)C[C@@H]2C(=O)N1CCN(C(=O)C2CC2)CC1 (stereo not given in full)	.	.	.	.	.
C[C@@H]1CN([C@H](C)CO)C(=O)c2cc(/C=C/c3ccccc3)cnc2O[C@H]1CN(C)C(=O)CN1CCOCC1	.	.	.	.	.
CC1CN(Cc2cc(=O)oc3cc(O)c(Cl)cc23)CC(C)O1 (stereo not given)	.	.	.	60.4	.
COc1ccc(-c2cn(CC[C@H]3CC[C@@H](NC(=O)NC(C)C)[C@@H](CO)O3)nn2)cc1	.	.	.	.	.
N#C/C(C(N)=O)=C1/SC(Cc2ccc(F)cc2)C(=O)N1c1ccccc1 (stereo not given)	.	.	.	.	.
COc1ccc(C(=O)COC(=O)c2ccccc2O)c(OC)c1	.	.	.	.	-18
CC(C)NC(=O)NC(=O)COC(=O)c1ccc(S(=O)(=O)Nc2ccccc2)cc1	23	.	.	.	.
CS(=O)(=O)N1CC(=O)N2[C@H](C1)[C@H](c1ccc(C#Cc3ccc(F)cc3)cc1)[C@@H]2CO	10	.	.	.	.
CO/N=C/C(c1ncc(C(F)(F)F)cc1Cl)S(=O)(=O)c1ccccc1 (stereo not given)	.	.	.	.	.
CC1(C(=O)NS(=O)(=O)c2cccc(C#N)c2)CCN1C(=O)C1(c2ccc(Cl)cc2)CCC1 (stereo not given)	.	.	.	.	-15
O=C(C[C@@H]1C=C[C@@H](NC(=O)CN2CCOCC2)[C@H](CO)O1)NCCc1ccncc1	.	.	.	.	.
C[C@H](CO)N1C[C@H](C)[C@H](CN(C)Cc2cccc(C(=O)O)c2)OCc2cn(nn2)CCCC1=O	.	.	.	.	.
COc1ccc(N(CC(=O)Nc2cc(Cl)ccc2C)S(=O)(=O)c2c(C)noc2C)cc1	.	.	.	.	-29
C[C@H](CO)N1C[C@H](C)[C@@H](CN(C)Cc2ccc(Oc3ccccc3)cc2)Oc2ccc(NC(=O)c3ccncc3)cc2C1=O	.	.	.	.	.
COc1ccc(NC(=O)c2cc(S(=O)(=O)N3CCOCC3)ccc2C)cc1S(=O)(=O)N1CCOCC1	10	.	.	.	.
O=C(c1cccs1)c1ccccc1Cc1cccs1	.	.	.	.	.
SMILES	CFTR F508del cor	S100A4 inh HTS	SIRT5 block	ERAP1 inh	rRNA inh HTS
C[C@H](CO)N1C[C@H](C)[C@@H](CN(C)C(=O)NC2CCCC2)Oc2cc(C#Cc3ccc(F)cc3)ccc2S1(=O)=O	.	.	.	.	.
CCc1ccc(NC(=O)N(CCCN2CCOCC2)C(C)c2cc3cccc(OC)c3o2)cc1 (stereo not given)	/	.	.	.	-22
CCCNC(=O)C[C@@H]1CC[C@@H]2[C@H](COc3ccc(NS(=O)(=O)c4ccccc4C)cc3C(=O)N2C)O1	.	.	.	.	.
CCCOc1ccccc1/C=C(\C#N)C(=O)Nc1cccc(C)n1	.	.	.	.	-23.5
Cc1noc(C)c1NC(=O)N[C@H]1CC[C@@H](CCNC(=O)C2CCC2)O[C@@H]1CO	.	.	.	.	.
CC(C)C[C@H]1COc2cccc(N3CCC[C@@H]3CO)c2S(=O)(=O)N1	.	.	.	/	.
NS(=O)(=O)c1ccc(NC(=O)c2ccc(S(=O)(=O)N3CCCCCC3)cc2)cc1	.	.	.	.	-19.8
CCn1c(CNC(=O)c2ccccc2F)cc2ccccc21	.	.	.	.	.
C[C@@H]1CN([C@@H](C)CO)C(=O)c2cc(NS(C)(=O)=O)ccc2O[C@@H](C)CCCCO[C@@H]1CN(C)C	.	.	25.5	.	.
Cc1noc(C)c1S(=O)(=O)Nc1ccc2c(c1)C(=O)N([C@H](C)CO)C[C@H](C)[C@H](CN(C)C(=O)NC(C)C)O2	.	.	.	.	.
CSc1nc(C)c(C(=O)Nc2ccccc2)c(C)c1C#N	.	.	.	.	-21
COc1ccccc1NC(=O)N[C@H]1C=C[C@H](CC(=O)N2CCC(Cc3ccccc3)CC2)O[C@@H]1CO	.	103	.	.	.
CC[C@H](NC(=O)[C@@H](Cc1ccccc1)NC(=O)[C@H]1O[C@@H](n2ccc(=O)[nH]c2=O)[C@H](O)[C@@H]1O)c1ccccc1	.	.	.	.	.
C[C@H]1C=C(C(=O)Nc2ccccc2)O[C@@H](OCCCCO)C1	.	.	.	.	/
NC(=O)NC(c1ccccc1)c1ccccc1	.	.	.	.	.
CCS(=O)c1scc(-c2ccc(Cl)cc2)c1C#N (stereo not given)	.	.	.	.	-31.7
CCN(C[C@H]1N[C@@](Cc2ccccc2)(C(=O)OC)[C@H]2C(=O)N(C)C(=O)[C@@H]12)C(=O)Nc1ccc(C(F)(F)F)cc1	.	.	27.7	.	.
O=C(Cc1ccccn1)N[C@H]1CC[C@H](CCn2cc(-c3cccnc3)nn2)O[C@@H]1CO	.	.	.	.	.
C[C@@H]1CN([C@@H](C)CO)C(=O)c2cccc(NS(=O)(=O)c3ccc(Cl)cc3)c2O[C@H]1CN(C)C(=O)NC1CCCCC1	.	.	.	.	.
O=C(c1cnccn1)N1CC(=O)N2[C@@H](CO)[C@@H](c3ccc(C#CCc4ccccc4)cc3)[C@@H]2C1	.	.	.	.	.
S=C(Nc1ccc2nsnc2c1)NC1CCCCC1	.	.	.	.	-44.0
C[C@@H]1CN([C@H](C)CO)C(=O)c2cccc(NS(C)(=O)=O)c2O[C@@H]1CN(C)CC1CC1	.	125.8	.	.	.
C[C@@H]1CN(Cc2nc(Cc3ccccc3F)no2)C[C@H](C)O1	.	.	.	.	.
